Results from different studies.
Compare with care: the assays were run in different laboratories. Converted amounts (≈) assume the structure as drawn.
Organism: Mycobacterium tuberculosis
Effect on: microbial growth

With `CCCCCCC#Cc1cncc(-c2nnc(SC[C@H]3O[C@@H](n4ccc(=O)[nH]c4=O)[C@H](O)[C@@H]3O)n2CCCN)c1` the IC50 was over 200 µM (resazurin; ERDMAN).
With `NC(=S)c1cncc(Cn2c(=S)[nH]c3cc(CO)c(Cl)cc3c2=O)c1` the MIC90 was 4.61 µM (H37RV).
With `CCCCCCC#Cc1cncc(-c2nnc(SCc3cc([N+](=O)[O-])cc([N+](=O)[O-])c3)n2CCOC2OC(CN)C(O)C2O)c1` (centres unmarked) the IC50 was 18 µM (resazurin; ERDMAN).
For `FC(F)(F)c1ccc(CCNc2cc(-c3cccs3)nc3nncn23)cc1`, the IC90 was 0.31 µM (H37RV).
With `NNC(=O)c1ccncc1` the MIC was 0.125 µg/mL (H37RV).
With `O=C(OCc1cc2[nH]c(=S)n(Cc3cncnc3)c(=O)c2cc1Cl)Oc1ccccc1` the MIC90 was 1.94 µM (H37RV).
With `Nc1c(C(=O)NCc2ccc(F)cc2)sc2ncccc12` the IC50 was over 100 µM (H37RV).
`NCC[C@H](O)C(=O)N[C@@H]1C[C@H](N)[C@@H](O[C@H]2O[C@H](CN)[C@@H](O)[C@H](O)[C@H]2O)[C@H](O)[C@H]1O[C@H]1O[C@H](CO)[C@@H](O)[C@H](N)[C@H]1O` gave an MIC50 of 0.25 µg/mL (≈ 0.427 µM).
`CCN(CC)C(=O)c1sc2ncccc2c1N` has an IC50 of over 100 µM (H37RV).
`COC(=O)c1cc2[nH]c(=S)n(Cc3cccnc3)c(=O)c2cc1Cl` gave an MIC90 of over 100 µM (H37RV).
For `CCc1cc(=O)c2c(OCC(O)CN3CCCCC3)c3ccoc3c(OC)c2o1` (centres unmarked), the MIC was 64 µg/mL (resazurin; H37RV; 21 days).
For `Nc1c(C(=O)Nc2ccccc2C(F)(F)F)sc2nc(-c3ccccc3)cc(C(F)(F)F)c12`, the IC50 was over 100 µM (H37RV).
With `O=c1c2cc(Cl)ccc2[nH]c(=S)n1Cc1cncc(-c2nnn[nH]2)c1` the MIC90 was over 100 µM (H37RV).
For `CC(C)(O)c1ccc(OCCc2cccc(F)c2)c(C(N)=O)c1`, the IC50 was 2.7 µM.
`NNC(=O)c1ccncc1` has an MIC90 of 0.34 µM (H37RA).
With `c1ccc(-c2cc(NCCC34CC5CC(CC(C5)C3)C4)n3ncnc3n2)nc1` the MIC was 12 µM (H37RV).
For `CCCCCCC#Cc1cncc(-c2nnc(SCc3cc(=O)[nH]c4ccccc34)n2C)c1`, the IC50 was over 200 µM (resazurin; ERDMAN).
With `CN(C)C(=O)OCc1cc2[nH]c(=S)n(Cc3cncnc3)c(=O)c2cc1Cl` the MIC90 was over 100 µM (H37RV).
For `CCCCCCC#Cc1cncc(-c2nnc(SC[C@H]3O[C@@H](n4ccc(=O)[nH]c4=O)[C@H](O)[C@@H]3O)n2CCO)c1`, the IC50 was 196 µM (resazurin; ERDMAN).
The MIC of `Clc1ccc(CCNc2cc(-c3ccco3)nc3nncn23)cc1` is reported as 4.8 µM (H37RV).
The IC50 of `COc1ccc(-c2cc(C(F)(F)F)c3c(N)c(C(=O)Nc4ccc(C)cc4C)sc3n2)cc1` is reported as over 100 µM (H37RV).
`Cc1ccc(CCNc2cc(-c3ccc(C)o3)nc3nncn23)cc1` has an MIC of 0.36 µM (H37RV).
`CC[C@@H](CO)NCCN[C@@H](CC)CO` gave an MIC of 0.5 µg/mL (resazurin; 21 days).
With `O=c1c2cc(Cl)cnc2[nH]c(=S)n1Cc1cccnc1` the MIC90 was over 100 µM (H37RV).
`Cc1ccc(-c2cc(NCCc3ccc(C(F)(F)F)cc3)n3cnnc3n2)o1` has an MIC of 0.37 µM (H37RV).
For `Cc1cccc(NC(=O)c2sc3nc(-c4ccco4)cc(C(F)(F)F)c3c2N)c1C`, the IC50 was over 100 µM (H37RV).
For `CN(C)Cc1cc2[nH]c(=S)n(Cc3cccnc3)c(=O)c2cc1Cl`, the MIC90 was over 100 µM (H37RV).
With `CC(CNc1cc(-c2ccccn2)nc2nncn12)c1ccccc1` (centres unmarked) the MIC was 35 µM (H37RV).
For `Nc1c(C(=O)NCc2ccc(F)cc2)sc2nc(-c3ccccc3)ccc12`, the IC50 was over 100 µM (H37RV).
`NNC(=O)c1ccncc1` has an MIC50 of 0.1 µg/mL (≈ 0.729 µM).
`CCc1cc(=O)c2c(OCC(O)CNC(C)C)c3ccoc3c(OC)c2o1` (centres unmarked) gave an MIC of 16 µg/mL (resazurin; 21 days).
For `C[C@H](N)C(=O)OCc1cc2[nH]c(=S)n(Cc3cncnc3)c(=O)c2cc1Cl`, the MIC90 was 4.22 µM (H37RV).
With `COc1ccc(-c2cc(C(F)(F)F)c3c(N)c(C(=O)NCCSC)sc3n2)cc1` the IC50 was 42 µM (H37RV).
`CO[C@H]1/C=C/O[C@@]2(C)Oc3c(C)c(O)c4c(O)c(c(/C=N/N5CCN(C)CC5)c(O)c4c3C2=O)NC(=O)/C(C)=C\C=C\[C@H](C)[C@H](O)[C@@H](C)[C@@H](O)[C@@H](C)[C@H](OC(C)=O)[C@@H]1C` has an MIC90 of 0.12 µg/mL (H37RV).
With `Clc1ccc(CCNc2cc(C3CCCO3)nc3nncn23)cc1` (centres unmarked) the MIC was 73 µM (H37RV).
For `Nc1c(C(=O)Nc2cccnc2)sc2nc(-c3ccccc3)cc(C(F)(F)F)c12`, the IC50 was over 100 µM (H37RV).
The MIC of `Cc1ccc(-c2cc(NCCc3ccc(F)cc3)n3cnnc3n2)o1` is reported as 19 µM (H37RV).
For `CCCCCCC#Cc1cncc(-c2nnc(SC[C@H]3O[C@@H](n4ccc(=O)[nH]c4=O)[C@H](O)[C@@H]3O)n2C)c1`, the IC50 was 98 µM (resazurin; ERDMAN).
